In ChEMBL document CHEMBL2086281, “Design, synthesis and 3D-QSAR analysis of novel 2-hydrazinyl-4-morpholinothieno[3,2-d]pyrimidine derivatives as potential antitumor agents” (Eur J Med Chem, 2012):

How the values were obtained:
[1] = test system: MDA-MB-231; test: Cytotoxicity against human MDA-MB-231 cells assessed as growth inhibition after 72 hrs by MTT assay; format: functional, cell-based; details: MDA-MB-231, 72 h
In short: (§1)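 Cells grown in MEM with 10% FBS. About 4×10^3 cells/well were pre-incubated for 24 h at 37 °C in 5% CO₂, then exposed to compound at the indicated final concentrations for 72 h. MTT was added to 5 µg/mL final for 4 h at 37 °C. Formazan was dissolved in DMSO and read at 492 nm, with 630 nm as reference. IC50 is the mean of three determinations.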

[2] = test system: HT-29; test: Cytotoxicity against human HT-29 cells assessed as growth inhibition after 72 hrs by MTT assay; format: functional, cell-based; details: HT-29, 72 h; in short: as §1
[3] = test system: NCI-H460; test: Cytotoxicity against human H460 cells assessed as growth inhibition after 72 hrs by MTT assay; format: functional, cell-based; details: NCI-H460, 72 h
In short: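 Cells grown in MEM with 10% FBS. About 4×10^3 cells/well were pre-incubated for 24 h at 37 °C in 5% CO₂, then exposed to compound at the indicated final concentrations for 72 h. MTT was added to 5 µg/mL final for 4 h at 37 °C. IC50 is the mean of three determinations.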

[4] = Cytotoxicity against human U87MG cells assessed as growth inhibition after 72 hrs by MTT assay; format: functional, cell-based, U-87MG ATCC; details: U-87 MG; in short: as §1
[5] = test system: NCI-H1975; test: Cytotoxicity against human NCI-H1975 cells assessed as growth inhibition after 72 hrs by MTT assay; format: functional, cell-based; details: NCI-H1975, 72 h; in short: as §1
[6] = test system: SGC-7901; test: Cytotoxicity against human SGC7901 cells assessed as growth inhibition after 72 hrs by MTT assay; format: functional, cell-based; details: SGC-7901, 72 h; in short: as §1
[7] = test system: HepG2; test: Cytotoxicity against human HepG2 cells assessed as growth inhibition after 72 hrs by MTT assay; format: functional, cell-based; details: HepG2, 72 h; in short: as §1
[8] = test system: NCI-H226; test: Cytotoxicity against human NCI-H226 cells assessed as growth inhibition after 72 hrs by MTT assay; format: functional, cell-based; details: NCI-H226, 72 h; in short: as §1
[9] = test system: A549; test: Cytotoxicity against human A549 cells assessed as growth inhibition after 72 hrs by MTT assay; format: functional, cell-based; details: A549, 72 h; in short: as §1

Row | SMILES | IC50 [1] [µM] | IC50 [2] [µM] | IC50 ([3]; read-out: IC50) [µM] | IC50 ([3]; read-out: pIC50 (converted)) [µM] | IC50 [4] [µM] | IC50 [5] [µM] | IC50 [6] [µM] | IC50 [7] [µM] | IC50 [8] [µM] | IC50 [9] [µM]
1 | Clc1ccccc1Cn1c(/C=N/Nc2nc(N3CCOCC3)c3sccc3n2)nc2ccccc21 | > 100 | 0.4 | 79.4 | 79.4 |  |  |  |  |  | 
2 | Clc1cccc(Cn2c(/C=N/Nc3nc(N4CCOCC4)c4sccc4n3)nc3ccccc32)c1 | 37.7 | 1.01 | 4.56 | 4.57 |  |  |  |  |  | 
3 | Clc1ccc(Cn2c(/C=N/Nc3nc(N4CCOCC4)c4sccc4n3)nc3ccccc32)cc1 | 13.9 | 0.77 | 2.6 | 2.63 | 13.4 |  |  |  |  | 
4 | CC(C)(C)c1ccc(Cn2c(/C=N/Nc3nc(N4CCOCC4)c4sccc4n3)nc3ccccc32)cc1 | 8.17 | 4.18 | 3.62 | 3.63 |  |  |  |  |  | 
5 | Clc1cccc(Cn2c(/C=N/Nc3nc(N4CCOCC4)c4sccc4n3)nc3ccccc32)c1Cl | > 100 | 6.46 | 37.1 | 37.2 |  |  |  |  |  | 
6 | CC(C)(O)c1cc2nc(N/N=C/c3cn(Cc4cccc(Cl)c4)c4ccccc34)nc(N3CCOCC3)c2s1 | 3.22 | 0.87 | 0.84 | 0.832 | 8.91 | 23.8 |  |  |  | 
7 | CC(C)(O)c1cc2nc(N/N=C/c3cn(Cc4ccc(Cl)cc4)c4ccccc34)nc(N3CCOCC3)c2s1 | 5.14 | 0.87 | 0.55 | 0.55 | 7.43 | 33.8 |  |  |  | 
8 | CC(C)(O)c1cc2nc(N/N=C/c3cn(Cc4ccccc4F)c4ccccc34)nc(N3CCOCC3)c2s1 | 1.66 | 1.05 | 1.1 | 1.1 | 3.92 | 15.6 |  |  |  | 
9 | CC(C)(O)c1cc2nc(N/N=C/c3cn(Cc4cccc(F)c4)c4ccccc34)nc(N3CCOCC3)c2s1 | 7.2 | 0.38 | 0.42 | 0.427 | 7.82 | 19.7 |  |  |  | 
10 | CC(C)(O)c1cc2nc(N/N=C/c3cn(Cc4ccc(F)cc4)c4ccccc34)nc(N3CCOCC3)c2s1 | 1.53 | 1.01 | 1.1 | 1.1 |  |  |  |  |  | 
11 | CC(C)(O)c1cc2nc(N/N=C/c3cn(Cc4cccc(C#N)c4)c4ccccc34)nc(N3CCOCC3)c2s1 | 5.61 | 1.39 | 0.36 | 0.363 | 6.64 |  |  |  |  | 
12 | CC(C)(O)c1cc2nc(N/N=C/c3cn(Cc4ccc(C#N)cc4)c4ccccc34)nc(N3CCOCC3)c2s1 | 6.31 | 2.54 | 4.53 | 4.57 |  |  |  |  |  | 
13 | CC(C)(O)c1cc2nc(N/N=C/c3cn(Cc4ccc(Cl)cc4Cl)c4ccccc34)nc(N3CCOCC3)c2s1 | > 100 | 5.38 | 8.9 | 8.91 |  |  |  |  |  | 
14 | CC(C)(O)c1cc2nc(N/N=C/c3cn(Cc4c(Cl)cccc4Cl)c4ccccc34)nc(N3CCOCC3)c2s1 | 62.1 | 3.36 | 4.03 | 4.07 |  |  |  |  |  | 
15 | CC(C)(O)c1cc2nc(N/N=C/c3cn(Cc4cccc(Cl)c4Cl)c4ccccc34)nc(N3CCOCC3)c2s1 | > 100 | 3.7 | 7.22 | 7.24 |  |  |  |  |  | 
16 | COc1cc(/C=N/Nc2nc(N3CCOCC3)nc(N3CCOCC3)n2)cc(OC)c1O | > 100 | 20.2 | 9.2 |  |  |  |  |  |  | 
17 | C=CCc1cccc(/C=N/NC(=O)CN2CCN(Cc3ccccc3)CC2)c1O [PAC-1] | 6.11 | 0.97 | 3.57 |  |  |  |  |  |  | 
18 | CS(=O)(=O)N1CCN(Cc2cc3nc(-c4cccc5[nH]ncc45)nc(N4CCOCC4)c3s2)CC1 [PICTILISIB] | 73.8 | 0.66 |  |  | 7.77 | 0.27 | 1.8 | 1 | 2.9 | 6.9
